The record followed here is ChEMBL document CHEMBL2375264, “Potent naphthoquinones against antimony-sensitive and -resistant Leishmania parasites: synthesis of novel α- and nor-α-lapachone-based 1,2,3-triazoles by copper-catalyzed azide-alkyne cycloaddition” (Eur J Med Chem, 2013).

pIC50: −log10 of the molar value.

The test system of data set [1] is Leishmania amazonensis. The experiment in a line: Ratio of potassium antimonyl tartrate IC50 to compound IC50 for antimony-sensitive Leishmania amazonensis MHOM/BR/1989/BA199 promastigote infected in Swiss mouse peritoneal macrophages. Format: functional.
The test system of data set [2] is Leishmania infantum. Briefly: Ratio of potassium antimonyl tartrate IC50 to compound IC50 for antimony-sensitive Leishmania infantum MCAN/BR/2002/BH400 promastigote infected in Swiss mouse peritoneal macrophages. It is filed as functional.
Data set [3] in a line: Selectivity index, ratio of CC50 for Swiss mouse peritoneal macrophages to IC50 for antimony-sensitive Leishmania amazonensis MHOM/BR/1989/BA199 promastigote. Format: functional. In short, it runs like this: (§1)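 SI = CC50 / IC50. CC50 is from Swiss mouse peritoneal macrophages, read by MTT after lavage and 1 h adherence. […] Promastigotes grown in α-MEM with 10% heat-inactivated FBS, hemin and biopterin, pH 7.0, 25 °C. DMSO ≤0.2% final. Triplicate.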

Data set [4] is described as follows: Selectivity index, ratio of CC50 for Swiss mouse peritoneal macrophages to IC50 for antimony-sensitive Leishmania infantum MCAN/BR/2002/BH400 promastigote. Format: functional. In short, it runs like this:
as §1

The nature of data set [5]: Cytotoxicity against Swiss mouse peritoneal macrophages after 24 hrs by MTT assay. It is filed as cell-based, Peritoneal macrophage cell. In a few lines: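 Macrophages from peritoneal lavage of Swiss mice with cold FBS-free RPMI-1640. Cells seeded at 4.0 × 10⁶/mL, adhered 1 h, non-adherent cells washed off. Compounds were DMSO stocks diluted in medium over a concentration range, final DMSO ≤0.2%. Viability read by MTT (5 mg/mL solution, 4 h further incubation). CC50 taken as the 50% cytotoxic concentration.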

Data set [6] concerns Leishmania amazonensis. The experiment in a line: Antileishmanial activity against antimony-resistant Leishmania amazonensis MHOM/BR/1989/BA199 promastigote infected in Swiss mouse peritoneal macrophages after 72 hrs. Format: functional, organism-based. Conditions: MHOM/BR/1989/BA199, 72 h. In a few lines:
(§2)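 Promastigotes of Sb(III)-sensitive and -resistant lines (resistant to Sb(III) up to 2700), maintained at 25 °C, pH 7.0, in α-MEM with 10% heat-inactivated FBS, kanamycin, ampicillin, L-glutamine, hemin and biopterin. Drugs dissolved in DMSO, diluted in α-MEM across a concentration range, final DMSO ≤0.2%.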

Data set [7] relates to Leishmania amazonensis. The experiment in a line: Antileishmanial activity against antimony-sensitive Leishmania amazonensis MHOM/BR/1989/BA199 promastigote infected in Swiss mouse peritoneal macrophages after 72 hrs. Format: functional, organism-based. Particulars: MHOM/BR/1989/BA199, 72 h. In short, it runs like this: as §2
Data set [8] relates to Leishmania infantum. The experiment in a line: Antileishmanial activity against antimony-resistant Leishmania infantum MCAN/BR/2002/BH400 promastigote infected in Swiss mouse peritoneal macrophages after 72 hrs. Format: functional, organism-based. Conditions: MCAN/BR/2002/BH400, 72 h. In short, it runs like this: as §2
The subject of data set [9] is Leishmania infantum. The experiment in a line: Antileishmanial activity against antimony-sensitive Leishmania infantum MCAN/BR/2002/BH400 promastigote infected in Swiss mouse peritoneal macrophages after 72 hrs. Format: functional, organism-based. Particulars: MCAN/BR/2002/BH400, 72 h. In short, it runs like this:
as §2

The nature of data set [10]: Selectivity index, ratio of CC50 for Swiss mouse peritoneal macrophages to IC50 for antimony-resistant Leishmania amazonensis MHOM/BR/1989/BA199 promastigote. Format: functional. In a few lines: (§3)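 SI = CC50/IC50. CC50 comes from Swiss mouse peritoneal macrophages, harvested by lavage with cold RPMI-1640 lacking FBS. Cells seeded at 4.0 × 10⁶/mL, allowed to adhere 1 h, then washed free of non-adherent cells. Viability read by MTT (5 mg/mL stock, 4 h).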

Data set [11] in a line: Selectivity index, ratio of CC50 for Swiss mouse peritoneal macrophages to IC50 for antimony-resistant Leishmania infantum MCAN/BR/2002/BH400 promastigote. It is filed as functional. In a few lines:
as §3

Broadly, the CC50 is the concentration at which the toxic effect on the cells reaches its halfway point. Usually pIC50 stands for the negative decadic logarithm of the IC50, by convention in mol/L. Higher therefore signals a small IC50. For `O=C1C=C(n2cc(-c3ccc([N+](=O)[O-])cc3)nn2)C(=O)c2ccccc21`, the “Ratio IC50” value came out at 2.2 in data set [1] and 2 in [2]. Further, the “Ratio CC50/IC50” value in data set [3] and in data set [4] was less than 0.5 in each case. This compound also showed a CC50 at 24 h in [5] of 50 µM. For the same compound, the pIC50 in data set [6], in [7], in data set [8] and in data set [9] was less than 4.00 in each case.
In the case of `CC1(C)CC(n2cc(C3CCCCC3)nn2)C2=C(O1)C(=O)c1ccccc1C2=O` (configuration not stated), the “Ratio CC50/IC50” value in [10] was 4.52; in data set [3], 0.93; in data set [11], 3.83; in data set [4] it was 3.8. The CC50 at 24 h in data set [5] was 8.59 µM. For the same compound, the pIC50 in data set [6] is 5.72; in [7], 5.03; in [8] it was 5.65; in [9], 5.65.
Turning to `CCCCCc1cn(C2CC(C)(C)OC3=C2C(=O)c2ccccc2C3=O)nn1` (configuration not stated), the “Ratio CC50/IC50” value in [10] was 3.53; in data set [3], 1.15; in data set [11], 3.13; in data set [4], 3.38. In [5], this compound yielded a CC50 at 24 h of 6.89 µM. Further, the pIC50 in [6] was 5.71; in data set [7], 5.22; in data set [8], 5.66; in data set [9] it was 5.69.
With `CCCc1cn(C2CC(C)(C)OC3=C2C(=O)c2ccccc2C3=O)nn1` (configuration not stated), the “Ratio CC50/IC50” value in [10] is recorded as 1.83; in data set [3], 3.38; in data set [11], 4.31; in data set [4], 2.5. This compound also gave a CC50 at 24 h in data set [5] of 14.8 µM. Also, the negative-log IC50 (pIC50) in data set [6] was 5.09; in [7], 5.36; in [8], 5.46; in [9], 5.23.
Turning to `CCC(C)(O)c1cn(C2CC(C)(C)OC3=C2C(=O)c2ccccc2C3=O)nn1` (configuration not stated), the “Ratio CC50/IC50” value in data set [10] is 0.45; in data set [3], 0.27; in data set [11], 2.92; in data set [4], 0.54. For the same compound, the CC50 at 24 h in data set [5] amounted to 9.63 µM. The pIC50 in data set [6] was 4.67; in data set [7], 4.45; in data set [8], 5.48; in [9], 4.75.
Turning to `CC1(C)OC2=C(C(=O)c3ccccc3C2=O)C1n1cc(-c2ccccc2)nn1` (configuration not stated), the “Ratio CC50/IC50” value is given as 6.67 in data set [10], 3.74 in [3], 7.93 in data set [11] and 8.01 in data set [4]. The compound further came in with a CC50 at 24 h in data set [5] of 8.01 µM. The pIC50 in [6] is 5.92; in data set [7], 5.67; in data set [8], 6.00; in data set [9], 6.00.
As to `CCCCCCc1cn(C2C3=C(OC2(C)C)C(=O)c2ccccc2C3=O)nn1` (configuration not stated), the “Ratio CC50/IC50” value in data set [10] amounted to 0.65; in data set [3], 0.25; in [11], 2.47; in data set [4] it was 2.47. This compound gave a CC50 at 24 h in [5] of 2.77 µM. Moreover, the pIC50 in [6] was 5.37; in data set [7], 4.96; in data set [8], 5.95; in data set [9] it was 5.95.
As for `CCCCCc1cn(C2C3=C(OC2(C)C)C(=O)c2ccccc2C3=O)nn1` (configuration not stated), the “Ratio CC50/IC50” value worked out at 14 in [10], 7.29 in [3], 14 in data set [11] and 15.02 in data set [4]. In [5], this compound displayed a CC50 at 24 h of 16 µM. Besides, the pIC50 in data set [6] was 5.94; in data set [7], 5.66; in [8], 5.94; in data set [9], 5.98.
For `CCC(C)(O)c1cn(C2C3=C(OC2(C)C)C(=O)c2ccccc2C3=O)nn1` (configuration not stated), the “Ratio CC50/IC50” value in data set [10] came to 0.66; in [3], 0.99; in [11], 0.7; in [4], 12.36. In data set [5], this compound returned a CC50 at 24 h of 17.9 µM. In addition, the negative logarithm of the IC50 (pIC50) in data set [6] is 4.57; in data set [7], 4.74; in data set [8] it was 4.60; in data set [9], 5.84.
Consider `CC(C)(O)c1cn(C2C3=C(OC2(C)C)C(=O)c2ccccc2C3=O)nn1` (configuration not stated), for which the “Ratio CC50/IC50” value in data set [10] came to 2.71; in [3], 1.39; in data set [11], 15.01; in data set [4] it was 12.78. Moreover, the 50% cytotoxic concentration (CC50) at 24 h in [5] is 19.8 µM. In addition, the pIC50 in [6] is 5.14; in [7], 4.85; in data set [8], 5.88; in data set [9], 5.81.
Consider `CC1(C)OC2=C(C(=O)c3ccccc3C2=O)C1n1cc(C2CCCCC2)nn1` (configuration not stated), for which the “Ratio CC50/IC50” value in [10] stood at 13.47; in [3] it was 5.35; in [11], 10.51; in data set [4] it was 10.23. Also, the CC50 at 24 h in data set [5] was 18.7 µM. The pIC50 in [6] is 5.86; in data set [7], 5.46; in data set [8], 5.75; in [9], 5.74.
For the compound `CC(C)=CC1=C(O)C(=O)c2ccccc2C1=O`, the “Ratio CC50/IC50” value in [3] and in [4] was less than 0.15 in each case. The CC50 at 24 h in data set [5] worked out at 14.6 µM. In addition, the pIC50 in data set [6], in data set [7], in data set [8] and in [9] was less than 4.00 each time.
Consider `CC1(C)OC2=C(C(=O)C(=O)c3ccccc32)C1n1cc(-c2ccccc2)nn1` (configuration not stated), for which the figures for the “Ratio IC50” value in [1] and in data set [2] were 23 and 15.5, respectively. Besides, the “Ratio CC50/IC50” value is listed as 3.32 in data set [10], 3.08 in data set [3], 3.29 in data set [11] and 3.42 in data set [4]. The same compound yielded a 50% cytotoxic concentration (CC50) at 24 h in data set [5] of 3.42 µM. Besides, the pIC50 in data set [6] is 5.99; in [7], 5.95; in data set [8], 5.98; in [9], 6.00.
For the compound `CC1(C)CC2=C(O1)C(=O)c1ccccc1C2=O`, the “Ratio CC50/IC50” value in data set [10] worked out at 0.5; in [3] it was 0.28; in [11], 0.6; in data set [4] it was 0.5. In data set [5], this compound had a CC50 at 24 h of 0.77 µM. The pIC50 in [6] is 5.81; in [7] it was 5.57; in data set [8] it was 5.89; in [9] it was 5.81.
Turning to `CC1(C)CCC2=C(O1)C(=O)c1ccccc1C2=O` [ALPHA-LAPACHONE], the “Ratio CC50/IC50” value in data set [10] was 0.25; in data set [3] it was 0.24; in data set [11], 0.65; in [4] it was 0.27. In addition, the 50% cytotoxic concentration (CC50) at 24 h in [5] was 3.8 µM. Moreover, the negative logarithm of the IC50 (pIC50) was 4.82 in [6], 4.79 in data set [7], 5.23 in data set [8] and 4.86 in [9].
In the case of `CC(C)=CCC1=C(O)C(=O)c2ccccc2C1=O` [LAPACHOL], the “Ratio CC50/IC50” value in [10] amounted to 0.94; in data set [3], 0.58; in data set [11], 0.59; in data set [4], 1.71. Moreover, the CC50 at 24 h in data set [5] came out at 59.3 µM. The negative logarithm of the IC50 (pIC50) in data set [6] is 4.20; in [7] it was 3.99; in data set [8] it was 4.00; in [9] it was 4.46.
Take `CC1(C)CCC2=C(O1)c1ccccc1C(=O)C2=O` [LAPACHONE]: the “Ratio CC50/IC50” value came to 0.57 in [10], 0.27 in data set [3], 0.7 in [11] and 1.14 in data set [4]. Further, the CC50 at 24 h in data set [5] worked out at 0.79 µM. Further, the pIC50 was 5.86 in data set [6], 5.54 in data set [7], 5.95 in data set [8] and 6.17 in [9].
With `CC1(C)CC2=C(O1)c1ccccc1C(=O)C2=O` [NOR-BETA-LAPACHONE], the “Ratio CC50/IC50” value is recorded as 0.97 in data set [10], 0.62 in data set [3], 0.97 in data set [11] and 1.36 in [4]. Further, the CC50 at 24 h in [5] came to 1.55 µM. Besides, the negative logarithm of the IC50 (pIC50) in data set [6] is 5.80; in [7], 5.61; in [8], 5.80; in [9], 5.94.
